Calls of active or inactive are those of the source. The calls are words filed in the database; no cut-off is given here.
Key:
MDA-MB-231 [1] = test: Induction of apoptosis in nuclear fractions of human MDA-MB-231 cells assessed as ratio of cleaved PARP to beta-actin level at 5 uM by western blot analysis (reference value: 1); assay type: functional
BT-549 [2] = test: Induction of apoptosis in human BT549 cells assessed as ratio of cleaved caspase-9 to beta-actin level at 5 uM by western blot analysis (reference value: 1); assay type: functional
MCF7 [3] = test: Cytotoxicity against human MCF7 cells assessed as reduction in cell viability at 5 uM by MTT assay; assay type: functional
MDA-MB-231 [4] = test: Effect on epithelial-mesenchymal transition in human MDA-MB-231 cells assessed as ratio of E-cadherin to beta-actin level at 5 uM by Western blot analysis (reference value: 1); assay type: functional
BT-549 [5] = test: Induction of apoptosis in nuclear fractions of human BT549 cells assessed as ratio of PARP to beta-actin level at 5 uM by western blot analysis (reference value: 1); assay type: functional
MDA-MB-231 [6] = test: Inhibition of mammosphere formation in human MDA-MB-231 cells assessed as ratio of KLF4 to beta actin level at 5 uM by Western blot analysis (Rvb= 1); assay type: functional
In short: (§1)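 Post-treatment cell lysates were probed by Western blot for CSC markers, with β-actin as the loading control. Band densitometry was normalized to DMSO-treated samples.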

BT-549 [7] = test: Effect on epithelial-mesenchymal transition in human BT549 cells assessed as ratio of vimentin to beta-actin level at 5 uM by Western blot analysis (reference value: 1); assay type: functional
MCF7 [8] = test: Induction of apoptosis in human MCF7 cells assessed as ratio of cleaved caspase-8 to beta-actin level at 5 uM by western blot analysis (reference value: 1); assay type: functional
MDA-MB-231 [9] = test: Inhibition of colony formation in human MDA-MB-231 cells at 2 uM supplemented with fresh medium containing compound every 3 days for 10 days by microscopic method based soft agar colony formation assay relative to control; assay type: functional
MCF7 [10] = test: Down regulation of Nanog expression in human MCF7 cells at 5 uM by Western blot analysis; assay type: functional
In short: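 MCF-7 cells were treated and lysates probed by Western blot for CSC-related markers, with β-actin as loading control. Band densitometry was normalized to DMSO-treated samples.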

MDA-MB-231 [11] = test: Induction of apoptosis in nuclear fractions of human MDA-MB-231 cells assessed as ratio of PARP to beta-actin level at 5 uM by western blot analysis (reference value: 1); assay type: functional
MDA-MB-231 [12] = test: Induction of apoptosis in human MDA-MB-231 cells assessed as ratio of cleaved caspase-9 to beta-actin level at 5 uM by western blot analysis (reference value: 1); assay type: functional
BT-549 [13] = test: Effect on beta-catenin translocation in nuclear fraction of human BT549 cells assessed as ratio of beta-catenin to beta-actin level at 5 uM by Western blot analysis (reference value: 1); assay type: functional
MCF-10A [14] = test: Induction of apoptosis in human MCF10A cells assessed as ratio of cleaved caspase-8 to beta-actin level at 5 uM by western blot analysis (reference value: 1); assay type: cell-based
MCF7 [15] = test: Induction of apoptosis in human MCF7 cells assessed as ratio of cleaved caspase-3 to beta-actin level at 5 uM by western blot analysis (reference value: 1); assay type: functional
MCF-10A [16] = test: Induction of apoptosis in human MCF10A cells assessed as ratio of cleaved caspase-3 to beta-actin level at 5 uM by western blot analysis (reference value: 1); assay type: cell-based
MCF7 [17] = test: Inhibition of colony formation in human MCF7 cells at 5 uM supplemented with fresh medium containing compound every 3 to 4 days for 7 days by crystal violet staining based adherent cell colony-forming assay; assay type: functional
In short: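 MCF-7 cells were plated for adherent colony formation and treated for 7 days. Colonies were counted at the end of treatment and normalized to untreated samples.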

MDA-MB-231 [18] = test: Inhibition of mammosphere formation in human MDA-MB-231 cells assessed as ratio of C-Myc to beta actin level at 5 uM by Western blot analysis (Rvb= 1); assay type: functional; in short: as §1
BT-549 [19] = test: Induction of apoptosis in human BT549 cells assessed as ratio of cleaved caspase-3 to beta-actin level at 5 uM by western blot analysis (reference value: 1); assay type: functional
MDA-MB-231 [20] = test: Effect on epithelial-mesenchymal transition in human MDA-MB-231 cells assessed as ratio of slug to beta-actin level at 5 uM by Western blot analysis (reference value: 1); assay type: functional
MDA-MB-231 [21] = test: Effect on beta-catenin translocation in nuclear fraction of human MDA-MB-231 cells assessed as ratio of beta-catenin to beta-actin level at 5 uM by Western blot analysis (reference value: 1); assay type: functional
MCF7 [22] = test: Inhibition of mammosphere formation in human MCF7 cells at 2 uM after 7 days by microscopic method; assay type: functional, cell-based
In short: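 MCF-7 cells were grown under mammosphere-forming conditions with compound. Spheres 60 μm or larger were counted for quantitation.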

BT-549 [23] = test: Effect on epithelial-mesenchymal transition in human BT549 cells assessed as ratio of slug to beta-actin level at 5 uM by Western blot analysis (reference value: 1); assay type: functional
BT-549 [24] = test: Inhibition of mammosphere formation in human BT549 cells assessed as ratio of KLF4 to beta actin level at 5 uM by Western blot analysis (Rvb= 1); assay type: functional
BT-549 [25] = test: Effect on epithelial-mesenchymal transition in human BT549 cells assessed as ratio of E-cadherin to beta-actin level at 5 uM by Western blot analysis (reference value: 1); assay type: functional
MDA-MB-231 [26] = test: Effect on epithelial-mesenchymal transition in human MDA-MB-231 cells assessed as ratio of vimentin to beta-actin level at 5 uM by Western blot analysis (reference value: 1); assay type: functional
BT-549 [27] = test: Cytotoxicity against human BT549 cells assessed as reduction in cell viability by MTT assay; assay type: functional, cell-based
MCF7 [28] = test: Inhibition of mammosphere formation in human MCF7 cells assessed as ratio of KLF4 to beta actin level at 5 uM by Western blot analysis (Rvb= 1); assay type: functional; in short: as §1
MCF7 [29] = test: Induction of apoptosis in human MCF7 cells assessed as ratio of cleaved caspase-9 to beta-actin level at 5 uM by western blot analysis (reference value: 1); assay type: functional
MDA-MB-231 [30] = test: Cytotoxicity against human MDA-MB-231 cells assessed as reduction in cell viability at 5 uM by MTT assay; assay type: functional
BT-549 [31] = test: Cytotoxicity against human BT549 cells assessed as reduction in cell viability at 5 uM by MTT assay; assay type: functional
BT-549 [32] = test: Induction of apoptosis in human BT549 cells assessed as ratio of cleaved caspase-8 to beta-actin level at 5 uM by western blot analysis (reference value: 1); assay type: functional
MDA-MB-231 [33] = test: Induction of apoptosis in human MDA-MB-231 cells assessed as ratio of cleaved caspase-3 to beta-actin level at 5 uM by western blot analysis (reference value: 1); assay type: functional
MDA-MB-231 [34] = test: Cytotoxicity against human MDA-MB-231 cells assessed as reduction in cell viability by MTT assay; assay type: functional, cell-based
MCF7 [35] = test: Inhibition of mammosphere formation in human MCF7 cells assessed as ratio of Sox2 to beta actin level at 5 uM by Western blot analysis (Rvb= 1); assay type: functional; in short: as §1
MCF7 [36] = test: Inhibition of mammosphere formation in human MCF7 cells assessed as ratio of Oct4A to beta actin level at 5 uM by Western blot analysis (Rvb= 1); assay type: functional; in short: as §1

C=C(c1ccc(C(=O)NCCN2CCCC2)cc1)c1cc2c(cc1C)C(C)(C)CCC2(C)C
Ratio (MDA-MB-231 [1]): 1.5
Ratio (BT-549 [2]): 2.1
Activity (MCF7 [3]): 40%
Ratio (MDA-MB-231 [4]): 6.2
Ratio (BT-549 [5]): 0.9
Ratio (MDA-MB-231 [6]): 0.5
Ratio (BT-549 [7]): 1
Ratio (MCF7 [8]): 1
inhibition (INH) (MDA-MB-231 [9]): 90%
Activity (MCF7 [10]): 20%
Ratio (MDA-MB-231 [11]): 0.9
Ratio (MDA-MB-231 [12]): 1.7
Ratio (BT-549 [13]): 0.5
Ratio (MCF-10A [14]): 1
Ratio (MCF7 [15]): 1
Ratio (MCF-10A [16]): 1
inhibition (INH) (MCF7 [17]): 80%
Ratio (MDA-MB-231 [18]): 1.1
Ratio (BT-549 [19]): 2.1
Ratio (MDA-MB-231 [20]): 1
Ratio (MDA-MB-231 [21]): 0.4
inhibition (MCF7 [22]): Active
Ratio (BT-549 [23]): 0.7
Ratio (BT-549 [24]): 0.8
Ratio (BT-549 [25]): 6.3
Ratio (MDA-MB-231 [26]): 0.3
EC50 (BT-549 [27]): < 10 µM
Ratio (MCF7 [28]): 0.7
Ratio (MCF7 [29]): 1.2
Activity (MDA-MB-231 [30]): 60%
Activity (BT-549 [31]): 60%
Ratio (BT-549 [32]): 1
Ratio (MDA-MB-231 [33]): 3.4
EC50 (MDA-MB-231 [34]): < 10 µM
Ratio (MCF7 [35]): 0.4
Ratio (MCF7 [36]): 1.1

— ChEMBL document CHEMBL4184106, “Discovering alkylamide derivatives of bexarotene as new therapeutic agents against triple-negative breast cancer” (Bioorg Med Chem Lett, 2018)
